≈ marks a conversion by molar mass, not a printed value. Calls of active or inactive are those of the source. The rule behind the calls is not given here.

Series [1] relates to Influenza A virus. Description: Antiviral activity against Influenza A virus (A/Puerto Rico/8/1934(H1N1)) infected in Kunming mouse assessed as decrease in lung IL6 level at 20 to 40 ug/day dosed intranasally starting 4 hrs after viral challenge and continued for 4 days by ELISA. In kind it is functional, organism-based. Put shortly: (§1)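 Four-week-old female Kunming mice received PR8 intranasally (500 PFU/mouse in 40 µL PBS) and were then dosed once daily orally or intranasally. Lungs were collected on day 4, and TNF-α and IL-6 in lung tissue were measured by ELISA.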

Series [2] is described as follows: AUC (0 to t) in rat at 0.35 mg/kg /kg, iv administered as single dose. The following applies: in vivo. It counts as ADME, organism-based. In outline: (§2)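 Male Kunming mice (20-25 g) and male Sprague Dawley rats (180-220 g) were fasted 12 h before dosing. Oral dosing was by gavage as a suspension in 0.5% sodium carboxymethyl cellulose; iv dosing was via tail vein in PEG400. Serial plasma samples were taken to 24 h, protein-precipitated with acetonitrile plus N-CH3 internal standard, and quantified by LC-MS/MS (n=3). Bioavailability = AUCoral/AUCiv.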

Series [3] deals with Influenza A virus. As to the kind of experiment: Antiviral activity against Influenza A virus (A/Puerto Rico/8/1934(H1N1)) infected in Kunming mouse assessed as mouse survival at 40 ug/day dosed intranasally starting 4 hrs after viral challenge and continued for 7 days and measured on day 14 by plaque assay. In kind it is functional. In outline:
(§3)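 Groups of 10 female Kunming mice were infected intranasally with PR8 (1000 PFU/mouse) on day 0 and dosed once daily for seven days. Weight and clinical signs were recorded daily. Mice losing more than 25% of pre-infection weight were scored dead and euthanized; survivors were killed on day 14.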

Series [4] has as its target Neuraminidase (Influenza A virus (A/Puerto Rico/8/1934(H1N1))) (UniProt P03468). Description: Inhibition of neuraminidase in inactivated Influenza A virus (A/Puerto Rico/8/1934(H1N1)) supernatants at 12.5 to 200 ug/mL pre-incubated for 30 mins by fluorescence based assay relative to control. Put shortly: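 Inactivated PR8 virus supernatant was mixed with compound diluted in 33 mM MES ([…]) and 4 mM CaCl2 for 30 min at 37 °C. MUNANA (20 µM) was then added for 30 min at 37 °C. The reaction was stopped with 25% ethanol and 0.1 M glycine, pH 10.7. Fluorescence was read at ex 360 and em 440 nm.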

Series [5] concerns Influenza A virus. As to the kind of experiment: Antiviral activity against Influenza A virus (A/Puerto Rico/8/1934(H1N1)) infected in Kunming mouse assessed as improvement in body weight at 20 to 40 ug/day dosed intranasally starting 4 hrs after viral challenge and continued for 7 days and measured up to day 14 by plaque assay. In kind it is functional, organism-based. In outline: as §3

Series [6] deals with Influenza A virus. Description: Antiviral activity against wild type Influenza A virus (A/Puerto Rico/8/1934(H1N1)) pseudovirus infected in 293FT cells incubated for 48 hrs by inverted fluorescence microscopy. It counts as functional, organism-based. Put shortly:
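GFP-reporter lentiviral pseudoviruses bearing PR8 wild-type or mutant (T30N/E233D/T359A or T359A) HA plus NA were produced in 293FT cells. Pseudovirus was pretreated with 50 µg/ml compound for 1 h at 37 °C before infection. GFP-positive cells were counted by fluorescence microscopy at 48 h p.i.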

In series [7] the test system is Influenza A virus. Description: Antiviral activity against Influenza A virus (A/California/04/2009(H1N1)) infected in MDCK cells incubated for 3 days by crystal violet staining based plaque assay. It counts as functional, organism-based. The following applies: 72 h. Put shortly: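 Confluent MDCK monolayers were exposed to 10-fold serial virus dilutions for 1 h at 37 °C, then washed. The overlay was DMEM with 1.5% agarose, 0.02% DEAE-dextran and 1 µg/ml TPCK-trypsin. After 3 days at 37 °C in 5% CO2, cells were fixed with 0.05% glutaraldehyde, stained with 1% crystal violet in 20% ethanol, and plaques were counted.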

Series [8] has as its target Hemagglutinin (Influenza A virus (A/Puerto Rico/8/1934(H1N1))) (UniProt P03452). Description: Inhibition of Hemagglutinin in Influenza A virus (A/Puerto Rico/8/1934(H1N1)) assessed as reduction in virus-induced aggregation of chicken erythrocytes at 3.125 to 50 ug/mL incubated for 60 mins by hemagglutination assay. In outline:
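Hemagglutination inhibition with PR8 virus and chicken RBCs standardized per the WHO manual. Virus was serially diluted 2-fold and 1% cRBCs were added at equal volume. After 60 min at 4 °C, negative wells show a sedimented red button and positive wells stay opaque without sedimentation. Compound was tested at 3.125–50 µg/mL.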

Series [9] concerns Influenza A virus. As to the kind of experiment: Antiviral activity against Influenza A virus (A/Puerto Rico/8/1934(H1N1)) infected in Kunming mouse assessed as decrease in lung IL6 level at 5 to 10 mg/kg/day, po starting 4 hrs after viral challenge and continued for 4 days by ELISA. In kind it is functional, organism-based. Put shortly: as §1
A short description of series [10]: Cumulative drug excretion in rat urine at 0.35mg/kg, iv administered as single dose measured after 72 hrs. The note with it: read-out: Drug excretion. In kind it is ADME, organism-based. Put shortly: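 Single oral (gavage, 0.5% CMC-Na) or iv (tail vein, PEG400) dosing was given to male Kunming mice or Sprague Dawley rats held in metabolic cages. Urine and feces were collected at intervals to 72 h. Feces were dried, ground and homogenized in water (1:9 w/v). Samples were precipitated with acetonitrile containing internal standard and analysed by LC-MS/MS.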

The nature of series [11]: Cmax in mouse at 5 mg/kg, po administered as single dose. The note with it: in vivo. Set-up: dose 5 mg/kg, route oral. It counts as ADME, organism-based. In outline:
as §2

The nature of series [12]: Toxicity in Kunming mouse assessed as effect on LDH level at 5 to 10 mg/kg/day, po for 7 days. It counts as organism-based. The following applies: in vivo, 168 h. Put shortly:
(§4)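 Male Kunming mice (20–25 g) received compound orally at 5 or 10 mg/kg/day, suspended in 0.5% sodium carboxymethyl cellulose, once daily for 7 days; controls received vehicle. Serum was collected under isoflurane 24 h after the last dose. AST, ALT, CR, BUN, LDH, CK and CK-MB were measured with commercial kits.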

A short description of series [13]: Toxicity in Kunming mouse assessed as effect on ALT level at 5 to 10 mg/kg/day, po for 7 days. In kind it is organism-based. The note with it: in vivo, 168 h. Put shortly:
as §4

Series [14] deals with Influenza A virus. Description: Antiviral activity against Influenza A virus (A/Puerto Rico/8/1934(H1N1)) infected in Kunming mouse assessed as decrease in pulmonary viral titers at 5 to 10 mg/kg/day, po starting 4 hrs after viral challenge and continued for 4 days by plaque assay. In kind it is functional, organism-based. Put shortly:
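Four-week-old female Kunming mice were infected intranasally with PR8 (500 PFU/mouse in 40 µL PBS), randomized, and dosed once daily orally or intranasally. On day 4 the mice were euthanized; lungs were removed, weighed, homogenized in PBS, and titrated by plaque assay.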

Series [15] in a line: Cytotoxicity in dog MDCK cells assessed as reduction in cell viability incubated for 48 hrs by crystal violet staining based assay. Set-up: species or system Canis lupus familiaris.
The nature of series [16]: Tmax in rat at 3.5 mg/kg , po administered as single dose. In kind it is ADME, organism-based. The following applies: in vivo. In outline: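 Male Kunming mice (20–25 g) and male SD rats (180–220 g) were fasted 12 h before dosing. Compound was suspended in 0.5% CMC-Na and given by gavage (5 mg/kg mice, 3.5 mg/kg rats), or dissolved in PEG400 and given iv via tail vein (0.5 mg/kg mice, 0.35 mg/kg rats). Plasma was sampled from 5 min to 24 h and analysed by LC-MS/MS (n=3). F = AUCoral/AUCiv.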

The nature of series [17]: Elimination half life in mouse at 0.5 mg/kg, iv administered as single dose. It counts as ADME, organism-based. The note with it: in vivo, read-out: beta t1/2 (converted). Put shortly:
as §2

Chain of Hemagglutinin (Influenza A virus (A/Puerto Rico/8/1934(H1N1))) (P03452 whole entry): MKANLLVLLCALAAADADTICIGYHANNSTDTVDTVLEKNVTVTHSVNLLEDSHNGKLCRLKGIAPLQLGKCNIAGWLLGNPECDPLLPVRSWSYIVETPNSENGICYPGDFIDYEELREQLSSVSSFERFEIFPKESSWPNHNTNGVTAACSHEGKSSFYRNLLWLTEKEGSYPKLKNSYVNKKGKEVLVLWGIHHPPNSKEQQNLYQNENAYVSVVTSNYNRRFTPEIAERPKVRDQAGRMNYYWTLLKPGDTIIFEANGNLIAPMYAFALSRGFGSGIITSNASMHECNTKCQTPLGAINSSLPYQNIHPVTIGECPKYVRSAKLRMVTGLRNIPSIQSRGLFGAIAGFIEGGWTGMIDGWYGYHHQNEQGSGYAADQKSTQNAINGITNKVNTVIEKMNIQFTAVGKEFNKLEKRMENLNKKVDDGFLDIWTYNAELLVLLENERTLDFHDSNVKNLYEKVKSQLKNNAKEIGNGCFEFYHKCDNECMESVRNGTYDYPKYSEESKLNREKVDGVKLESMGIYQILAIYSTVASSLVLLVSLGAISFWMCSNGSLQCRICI
Chain of Neuraminidase (Influenza A virus (A/Puerto Rico/8/1934(H1N1))) (P03468 whole entry): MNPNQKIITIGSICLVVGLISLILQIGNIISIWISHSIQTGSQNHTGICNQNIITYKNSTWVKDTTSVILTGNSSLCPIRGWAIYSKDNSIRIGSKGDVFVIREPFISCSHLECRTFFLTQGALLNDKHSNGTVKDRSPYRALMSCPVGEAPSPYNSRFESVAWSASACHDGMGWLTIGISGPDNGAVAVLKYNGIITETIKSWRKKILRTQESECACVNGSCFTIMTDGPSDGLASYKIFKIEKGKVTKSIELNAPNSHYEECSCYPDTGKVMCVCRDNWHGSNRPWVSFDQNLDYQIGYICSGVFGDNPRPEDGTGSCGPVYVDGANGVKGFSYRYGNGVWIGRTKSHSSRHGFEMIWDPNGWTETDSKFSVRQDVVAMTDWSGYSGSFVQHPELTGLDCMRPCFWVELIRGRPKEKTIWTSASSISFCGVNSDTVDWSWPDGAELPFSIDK

For `CC(=O)c1cc(C)c(O)c(Cc2[nH]c3ccccc3c2Cc2c(O)c(C)cc(C(C)=O)c2O)c1O`, the result in the series with Influenza A virus [1], in the series with Influenza A virus [5], in the series with Influenza A virus [9] and with Influenza A virus [14] was Active. In [2], this compound came in with an area under the curve AUC(0-t) of 10100 ng·h/mL. Also, the Survival in the series with Influenza A virus [3] was determined as 100%. This compound yielded an inhibition in series [4] below 15%. Also, the IC50 is 6 µg/mL (≈ 12.7 µM) in the series on Influenza A virus [6] and below 13 µg/mL in the series with Influenza A virus [7]. Besides, the inhibition result in series [8] was “Active”. For the same compound, in series [10], the dose excreted at 72 h is 0.006%. Further, in series [11], the peak level (Cmax) was 16 ng/mL. Further, the Activity result in series [12] and in series [13] was “Non-Toxic” in each case. The half-maximal cytotoxic concentration (CC50) at 48 h in series [15] worked out at 1470 µM. Further, the Tmax in [16] amounted to 4.3 h. In addition, the half-life in series [17] is 3.4 h.

Values taken from ChEMBL document CHEMBL4619773, “Chemoreactive-Inspired Discovery of Influenza A Virus Dual Inhibitor to Block Hemagglutinin-Mediated Adsorption and Membrane Fusion” (J Med Chem, 2020).
